The values below come from PMC3040456 (Current Chemical Genomics, 2010).

Structures are written as SMILES. Read-outs that look alike come from different tables or passages of the source.

Experiment [1] concerns the target T1, α-Galactosidase A from green coffee beans (Coffea arabica, UniProt Q42656). Put plainly: GLA enzyme kinetics assay. Type of experiment: biochemical.
Experiment [2] deals with GLA. The note with it: cited from earlier work.
For experiment [3], the target named is T2, human recombinant GLA (Homo sapiens, UniProt P06280).
T2 sequence (P06280 32-429): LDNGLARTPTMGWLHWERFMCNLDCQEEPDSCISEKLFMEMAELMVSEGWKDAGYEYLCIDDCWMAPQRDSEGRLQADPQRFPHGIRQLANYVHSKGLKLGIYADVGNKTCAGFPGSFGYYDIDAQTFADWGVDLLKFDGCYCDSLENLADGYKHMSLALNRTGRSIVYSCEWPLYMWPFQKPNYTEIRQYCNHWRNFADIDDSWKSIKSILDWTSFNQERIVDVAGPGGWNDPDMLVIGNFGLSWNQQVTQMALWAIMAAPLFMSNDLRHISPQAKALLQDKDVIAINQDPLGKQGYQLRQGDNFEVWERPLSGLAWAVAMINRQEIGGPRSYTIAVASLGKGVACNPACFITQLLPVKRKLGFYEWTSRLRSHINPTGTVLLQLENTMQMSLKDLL
Put plainly: qHTS with human recombinant GLA. Type of experiment: biochemical. The note with it: human recombinant GLA screen.

For experiment [4], the target named is T1, α-Galactosidase A from green coffee beans. Kind of experiment: GLA enzyme assay with 4MU-α-Gala, purified enzyme from green coffee beans. The experiment is classed as biochemical. The note with it: for selectivity for GLA over GC (words): GLA vs GC; for inhibitory activity against GLA in qHTS and confirmation: bioactive 6,160 compound set; for IC50: read-out: IC50 for GLA, coffee bean GLA 1 nM, 40 μM 4MU-α-Gala, pH 5.9.

Experiment [5] deals with T3, human recombinant glucocerebrosidase (GC) (Homo sapiens, UniProt P04062, R534H).
T3 sequence (P04062 40-536 R534H): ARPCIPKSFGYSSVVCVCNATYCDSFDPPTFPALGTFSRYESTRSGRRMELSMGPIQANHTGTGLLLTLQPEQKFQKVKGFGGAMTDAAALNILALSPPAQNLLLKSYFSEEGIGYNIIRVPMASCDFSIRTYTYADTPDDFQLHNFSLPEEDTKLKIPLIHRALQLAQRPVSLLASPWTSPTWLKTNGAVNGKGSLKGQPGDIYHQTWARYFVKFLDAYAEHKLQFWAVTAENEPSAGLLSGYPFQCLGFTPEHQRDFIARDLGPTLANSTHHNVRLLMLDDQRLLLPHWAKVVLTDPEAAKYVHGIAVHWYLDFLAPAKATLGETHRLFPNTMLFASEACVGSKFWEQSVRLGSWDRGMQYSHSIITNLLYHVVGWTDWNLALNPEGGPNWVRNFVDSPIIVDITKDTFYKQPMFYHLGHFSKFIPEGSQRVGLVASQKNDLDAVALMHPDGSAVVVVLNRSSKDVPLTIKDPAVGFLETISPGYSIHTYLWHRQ
Put plainly: glucocerebrosidase. The experiment is classed as biochemical. An outline of the steps: (§1)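 Enzyme (2 μl), then 23 nl test compound in DMSO, then 1 μl 4MU substrate; 30 min at 21 °C, NaOH/glycine stop (pH 11.6), fluorescence at ex 365/em 440 nm. Enzymes stored in 30% glycerol at -80°C. GC: clinical imiglucerase, 1.9 nM, 800 μM 4MU-β-Glc, citrate/phosphate pH 5.9. GAA: 8 nM, 160 μM 4MU-α-glc, same buffer titrated to pH 5.0.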

Experiment [6] has as its target T4, GLA in human spleen homogenate (Homo sapiens, UniProt P06280).
T4 sequence (P06280 32-429): T2 sequence (P06280 32-429)
Put plainly: qHTS with GLA in human spleen homogenate. The experiment is classed as biochemical. The note with it: human spleen homogenate screen.

In experiment [7] the test system is rice α-glucosidase (GAA). Kind of experiment: α-glucosidase. Type of experiment: biochemical. Conditions: enzyme 8 nM, substrate 160 μM. In short, it runs like this:
as §1

Setting [8] is: read-out: IC50 for GC, enzyme 1.9 nM, substrate 800 μM.

T1 sequence (Q42656 16-378): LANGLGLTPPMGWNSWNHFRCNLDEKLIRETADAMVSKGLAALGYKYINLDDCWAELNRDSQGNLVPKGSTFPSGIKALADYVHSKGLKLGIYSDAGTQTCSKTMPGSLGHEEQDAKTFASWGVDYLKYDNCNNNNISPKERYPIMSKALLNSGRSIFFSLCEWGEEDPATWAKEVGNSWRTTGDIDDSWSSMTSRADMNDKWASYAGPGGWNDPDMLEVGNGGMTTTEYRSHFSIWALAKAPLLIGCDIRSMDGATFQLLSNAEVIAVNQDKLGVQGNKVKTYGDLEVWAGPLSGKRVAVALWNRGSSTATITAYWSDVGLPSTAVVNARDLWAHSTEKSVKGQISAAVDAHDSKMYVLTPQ

On to `Cc1cc(=O)oc2cc(O[C@H]3O[C@H](CO)[C@H](O)[C@H](O)[C@H]3O)ccc12` [4MU-α-Gala, 4-methylumbelliferyl-α-D-galactopyranoside], for which the Km in experiment [1] (pH 4.5) is 102 µM; in experiment [1] (pH 5.9, 1 nM enzyme), 144 µM; in experiment [2] (same substrate, pH 6.5), 239 µM. Also, the Vmax amounted to 2.76 pmol/min in experiment [1] (pH 4.5) and 5.74 pmol/min in experiment [1] (pH 5.9, 1 nM enzyme).

In the case of `OC[C@H]1NC[C@H](O)[C@@H](O)[C@H]1O` [DGJ, 1-deoxygalactonojirimycin], the IC50 in experiment [2] (read-out: reported IC50 value) was 3 nM.

As to `Cc1c(OCC(F)(F)F)ccnc1C[S+]([O-])c1nc2ccccc2[nH]1` (stereo not drawn) [lansoprazole], in experiment [3], the “activity with the human enzyme” value is on record as “not active”. Further, in experiment [4], the “selectivity for GLA over GC (words)” value was “showed selectivity for GLA over GC”; the “inhibitory activity against GLA in qHTS and confirmation” value (“inhibitory activity against GLA” below) is given as “relatively high inhibitory activity”. Affinity in experiment [1] was put at a Ki of 5500 nM. The type of inhibition entry in experiment [1] (Lineweaver-burk plot) is “mixed type of inhibition”. The IC50 in experiment [5] was 122000 nM. For the same compound, the “activity with the human enzyme” value in experiment [6] was “not active”. In addition, the “inhibition of GAA” value in experiment [7] is “did not inhibit GAA”.

Turning to `O=C([O-])c1ccccc1-c1c2cc(Br)c(=O)cc-2oc2[c]([Hg+])c([O-])c(Br)cc12.[Na+].[Na+].[OH-]` [merbromin], in experiment [4], the “selectivity for GLA over GC (words)” value is “not selective for GLA”; the “inhibitory activity against GLA” value is reported as “relatively high inhibitory activity”; the IC50 was 1380 nM. For the same compound, the “selectivity for GLA over GC (words)” value in experiment [4] (listed as Merbromin) is on record as “more potent against GC than GLA”. In experiment [5] (setting [8]), the IC50 is 630 nM. Also, the “inhibition of GAA” value in experiment [7] was “slightly inhibited GAA”.

Turning to `CC(=O)[O][Hg][c]1ccccc1` [phenylmercuric acetate], the “selectivity for GLA over GC (words)” value in experiment [4] is given as “not selective for GLA”; in experiment [4] (listed as Phenylmercuric acetate), “significantly more potent against GC than GLA”. Moreover, in experiment [4], the “inhibitory activity against GLA” value is on record as “relatively high inhibitory activity”. In addition, the values for the IC50 in experiment [4] and in experiment [5] (setting [8]) were 7420 nM and 82 nM, respectively. For the same compound, in experiment [7], the “inhibition of GAA” value is on record as “did not inhibit GAA”.

`C[C@H](CCC(=O)NCCS(=O)(=O)O)[C@H]1CC[C@H]2[C@@H]3[C@H](O)C[C@@H]4C[C@H](O)CC[C@]4(C)[C@H]3C[C@H](O)[C@]12C` [sodium taurocholate]: the “effect on GLA activity” value in experiment [4] (titration 0.15 to 40 mM) was “decreased the GLA activity”.
